{"source": "ChEMBL document CHEMBL3045020", "about": "“Insect antifeedant activity of flavones and chromones against Spodoptera litura” (2003)"}
{"system": "Spodoptera litura", "test": "Antifeedant activity against Spodoptera litura F. by choice leaf disk assay", "assay_type": "functional", "method_in_brief": "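Antifeedant value calculated from the rate of leaf consumption. A straight line was fitted to the bioassay points to obtain the ED50.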", "units": {"ED50": "umol/cm2"}}
{"molecule": "COc1cc2oc(C)cc(=O)c2c(OC)c1OC", "ED50": 0.41}
{"molecule": "COc1ccc2c(=O)cc(C)oc2c1", "ED50": ">10"}
{"molecule": "COc1cc(OC)c2c(=O)cc(C)oc2c1", "ED50": ">10"}
{"molecule": "Cc1ccc2c(=O)cc(C)oc2c1", "note": "[2,7-DIMETHYLCHROMONE]", "ED50": 0.102}
{"molecule": "COc1ccc(-c2oc3c(OC)c(OC)c(OC)c(O)c3c(=O)c2OC)cc1", "note": "[5-HYDROXYAURANETIN]", "ED50": 0.11}
{"molecule": "O=c1cc(-c2ccccc2)oc2ccc(O)cc12", "note": "[6-HYDROXYFLAVONE]", "ED50": ">10"}
{"molecule": "COc1ccc2oc(-c3ccccc3)cc(=O)c2c1", "note": "[6-METHOXYFLAVONE]", "ED50": 0.15}
{"molecule": "Cc1ccc2oc(-c3ccccc3)cc(=O)c2c1", "note": "[6-METHYLFLAVONE]", "ED50": 0.035}
{"molecule": "O=c1cc(-c2ccccc2)oc2cc(O)ccc12", "note": "[7-HYDROXYFLAVONE]", "ED50": ">10"}
{"molecule": "COc1ccc2c(=O)ccoc2c1", "note": "[7-METHOXYCHROMONE]", "ED50": 0.096}
{"molecule": "COc1ccc2c(=O)cc(-c3ccccc3)oc2c1", "note": "[7-METHOXYFLAVONE]", "ED50": 0.059}
{"molecule": "O=c1cc(-c2ccc(O)cc2)oc2cc(O)cc(O)c12", "note": "[APIGENIN]", "ED50": ">10"}
{"molecule": "O=c1cc(-c2ccccc2)oc2cc(O)c(O)c(O)c12", "note": "[BAICALEIN]", "ED50": 0.96}
{"molecule": "O=c1ccoc2ccccc12", "note": "[CHROMONE]", "ED50": 0.168}
{"molecule": "O=c1cc(-c2ccccc2)oc2cc(O)cc(O)c12", "note": "[CHRYSIN]", "ED50": 2.5}
{"molecule": "O=c1cc(-c2ccccc2)oc2ccccc12", "note": "[FLAVONE]", "ED50": 0.11}
{"molecule": "COc1cc(O)c2c(=O)cc(-c3ccccc3)oc2c1O", "note": "[ISOWOGONIN]", "ED50": ">10"}
{"molecule": "O=c1cc(-c2ccc(O)c(O)c2)oc2cc(O)cc(O)c12", "note": "[LUTEOLIN]", "ED50": ">10"}
{"molecule": "COc1cc2oc(-c3ccccc3)cc(=O)c2c(O)c1OC", "note": "[MOSLOFLAVONE]", "ED50": ">10"}
{"molecule": "COc1ccc(-c2cc(=O)c3c(OC)c(OC)c(OC)c(OC)c3o2)cc1OC", "note": "[NOBILETIN]", "ED50": 5.6}
{"molecule": "O=c1cc(-c2ccccc2)oc2c(O)c(O)cc(O)c12", "note": "[NORWOGONIN]", "ED50": 1.52}
{"molecule": "COc1c(O)cc2oc(-c3ccccc3)cc(=O)c2c1O", "note": "[OROXYLIN A]", "ED50": ">10"}
{"molecule": "COc1ccc(-c2cc(=O)c3c(OC)c(OC)c(OC)c(OC)c3o2)cc1", "note": "[TANGERETIN]", "ED50": 0.28}
{"molecule": "COc1c(O)cc(O)c2c(=O)cc(-c3ccccc3)oc12", "note": "[WOGONIN]", "ED50": 2}
